These results are taken from ChEMBL document CHEMBL1156561, “Discovery of piperidine carboxamide TRPV1 antagonists” (Bioorg Med Chem Lett, 2008).

pIC50, pKi: −log10 of the molar value. Calls of active or inactive are those of the source. The rule behind the calls is not given here.

One data set has as its system Caco-2. The data set can be described thus: Ratio of permeability from basolateral to apical over apical to basolateral side of human Caco-2 cells. (In general: Caco-2 cells form a polarised layer with tight junctions and transporters.)
The target of data set [1] is T1, Transient receptor potential cation channel subfamily V member 1 (Homo sapiens, UniProt Q8NER1). Kind of data set: Antagonist activity at human TRPV1 receptor assessed as inhibition of capsaicin-induced calcium flux by FLIPR. The class given is functional. A digest of the protocol: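 Capsaicin-evoked Ca2+ flux in cells expressing TRPV1, read on a FLIPR with a Ca2+-sensitive fluorescent dye. Antagonism was taken as inhibition of the capsaicin response.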

Data set [2] is described as follows: Metabolic stability in human liver microsomes assessed as half life. It counts as ADME, Microsome. On the technique in general: Liver microsomes are a subcellular fraction often used to study metabolism.
Data set [3] in a line: Metabolic stability in rat liver microsomes assessed as half life. It counts as ADME, Microsome.
The target of the next data set is Cytochrome P450 2D6 (Homo sapiens, UniProt P10635). The data set can be described thus: Inhibition of recombinant CYP2D6. It counts as ADME.
A further data set addresses Cytochrome P450 3A4 (Homo sapiens, UniProt P08684). Kind of data set: Inhibition of recombinant CYP3A4. The class given is ADME.
Data set [4] is described as follows: Apparent permeability from apical to basolateral side of human Caco-2 cells. The class given is ADME, cell-based.
The target in data set [5] is T1, Transient receptor potential cation channel subfamily V member 1. The data set can be described thus: Displacement of [3H]RTX from human TRPV1 receptor expressed in HEK293 cell membrane. The class given is cell membranes.
The target is the same in data set [6]. Kind of data set: Antagonist activity at human TRPV1 receptor assessed as inhibition of capsaicin-induced calcium flux at 1 uM by FLIPR. It counts as functional. (In general: A change in cytosolic calcium serves as a functional read-out for many receptors and channels.)

The term pIC50 denotes −log10 of the IC50, conventionally taken in molar units. In general, half-life refers to the time in which the quantity being followed falls by half. By Papp A→B is commonly meant the apparent permeability from the apical to the basolateral side of a cell layer. A word on the pKi: it is −log10 of the Ki, conventionally taken in molar units. The low end stands for a high Ki, the high end for a low Ki. One may read the inhibition as how much of the control response was suppressed.

T1 sequence (Q8NER1 whole entry): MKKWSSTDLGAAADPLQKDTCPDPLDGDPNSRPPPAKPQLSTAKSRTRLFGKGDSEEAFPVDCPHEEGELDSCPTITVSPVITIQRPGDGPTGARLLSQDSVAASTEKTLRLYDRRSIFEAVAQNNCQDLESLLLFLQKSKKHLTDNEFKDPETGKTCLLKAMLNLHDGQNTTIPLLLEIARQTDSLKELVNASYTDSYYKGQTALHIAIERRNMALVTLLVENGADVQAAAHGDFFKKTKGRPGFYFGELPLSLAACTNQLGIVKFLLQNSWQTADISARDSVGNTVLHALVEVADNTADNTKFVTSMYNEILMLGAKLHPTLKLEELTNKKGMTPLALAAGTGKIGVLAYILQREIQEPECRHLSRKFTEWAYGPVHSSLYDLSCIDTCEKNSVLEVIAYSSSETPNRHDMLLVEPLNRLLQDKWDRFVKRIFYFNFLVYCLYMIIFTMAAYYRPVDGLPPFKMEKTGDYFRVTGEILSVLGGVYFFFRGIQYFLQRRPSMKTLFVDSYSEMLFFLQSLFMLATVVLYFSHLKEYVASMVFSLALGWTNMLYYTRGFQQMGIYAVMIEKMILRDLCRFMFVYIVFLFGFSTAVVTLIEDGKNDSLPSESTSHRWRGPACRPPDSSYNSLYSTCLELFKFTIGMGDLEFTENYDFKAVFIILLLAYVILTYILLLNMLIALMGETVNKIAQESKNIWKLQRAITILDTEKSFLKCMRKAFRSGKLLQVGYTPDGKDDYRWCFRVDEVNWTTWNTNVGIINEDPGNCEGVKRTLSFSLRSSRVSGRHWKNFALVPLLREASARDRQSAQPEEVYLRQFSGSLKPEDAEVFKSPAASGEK
Cytochrome P450 3A4, sequence (P08684 whole entry): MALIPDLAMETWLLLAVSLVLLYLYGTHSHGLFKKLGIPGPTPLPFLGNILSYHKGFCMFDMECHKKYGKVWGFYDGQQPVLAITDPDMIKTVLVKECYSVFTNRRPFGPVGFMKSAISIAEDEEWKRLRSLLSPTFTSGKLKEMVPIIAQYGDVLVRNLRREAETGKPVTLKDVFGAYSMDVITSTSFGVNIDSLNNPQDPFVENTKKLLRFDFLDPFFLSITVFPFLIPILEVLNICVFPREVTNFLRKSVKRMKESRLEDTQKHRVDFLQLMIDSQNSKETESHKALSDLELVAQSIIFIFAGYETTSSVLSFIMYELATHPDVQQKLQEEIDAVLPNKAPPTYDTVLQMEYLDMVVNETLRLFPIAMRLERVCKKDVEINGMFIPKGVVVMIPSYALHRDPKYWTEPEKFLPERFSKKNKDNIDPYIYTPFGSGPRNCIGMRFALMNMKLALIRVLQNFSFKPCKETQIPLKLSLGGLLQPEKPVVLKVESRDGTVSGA
Cytochrome P450 2D6, sequence (P10635 whole entry): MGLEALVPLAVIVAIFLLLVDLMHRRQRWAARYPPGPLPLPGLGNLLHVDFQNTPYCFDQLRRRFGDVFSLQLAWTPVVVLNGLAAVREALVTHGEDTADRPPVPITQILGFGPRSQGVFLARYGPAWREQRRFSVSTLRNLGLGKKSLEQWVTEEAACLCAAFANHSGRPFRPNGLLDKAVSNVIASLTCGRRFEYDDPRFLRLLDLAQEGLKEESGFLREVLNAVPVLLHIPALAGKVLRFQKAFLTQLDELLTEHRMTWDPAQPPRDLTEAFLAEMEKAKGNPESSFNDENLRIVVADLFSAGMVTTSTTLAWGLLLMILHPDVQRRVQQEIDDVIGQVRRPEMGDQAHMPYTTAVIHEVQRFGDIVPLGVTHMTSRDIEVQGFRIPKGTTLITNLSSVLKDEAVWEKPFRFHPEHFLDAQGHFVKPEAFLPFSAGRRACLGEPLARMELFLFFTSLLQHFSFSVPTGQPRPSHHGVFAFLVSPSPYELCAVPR

For the compound `O=C(Nc1ccc2c(c1)NC(=O)C(CCO)O2)C1CCN(c2cc(F)c(F)c(F)c2)CC1` (stereo not drawn), the Ratio in the data set on Caco-2 worked out at 10.6. Moreover, the pIC50 in data set [1] was 8.30; at Cytochrome P450 2D6, less than 5.00; at Cytochrome P450 3A4, 5.43. The values for the half-life in data set [2] and in data set [3] were 55 min and 79 min, respectively. Besides, the Papp A→B in [4] came to 1.5 ×10⁻⁶ cm/s.

`O=C1COc2ccc(NC(=O)C3CCN(c4cccc(Cl)c4)CC3)cc2N1`: the half-life amounted to 27.7 min in data set [2] and 4.4 min in [3]. This compound also gave a pKi in data set [5] of 7.01. In the case of `O=C(Nc1ccc2c(c1)NC(=O)C(C(=O)O)O2)C1CCN(c2cc(F)c(F)c(F)c2)CC1` (stereo not drawn), the result in data set [1] was inactive. Regarding `CC(C)(C)c1ccc(N2CCC(C(=O)Nc3ccc4c(c3)NC(=O)CO4)CC2)cc1`, in [5], the pKi was 6.85. `O=C1COc2ccc(NC(=O)C3CCN(c4cccc(F)c4Br)CC3)cc2N1`: the half-life in data set [2] stood at 15.6 min; in [3], 7.2 min. Moreover, the pKi in data set [5] is 7.09.

As to `O=C1COc2ccc(NC(=O)C3CCN(c4ccc(F)c(F)c4)CC3)cc2N1`, the half-life in data set [2] turned out to be 44.3 min; in [3], 15.5 min. As to `O=C1COc2cc(NC(=O)C3CCN(c4cc(F)c(F)c(F)c4)CC3)ccc2N1`, the inhibition in data set [6] is 55%.

As to `O=C1COc2c(cccc2NC(=O)C2CCN(c3cc(F)c(F)c(F)c3)CC2)N1`, the result in data set [1] was inactive. For `O=C(Nc1ccc2cc[nH]c2c1)C1CCN(c2cccc(C(F)(F)F)c2)CC1`, in [1], the pIC50 was less than 5.05. In the case of `O=C1COc2ccc(NC(=O)C3CCN(c4cc(F)cc(F)c4)CC3)cc2N1`, the values for the half-life in [2] and in [3] were 81.7 min and 19.4 min, respectively. Regarding `O=C1COc2ccc(NC(=O)C3CCN(c4cccc(C(F)(F)F)c4)CC3)cc2N1`, in data set [1], the pIC50 is 6.74. Besides, the half-life in [2] is 17.3 min; in [3], 2.8 min. Turning to `Cc1c(Cl)cccc1N1CCC(C(=O)Nc2ccc3c(c2)NC(=O)CO3)CC1`, in [5], the pKi is 7.00.

With `O=C1COc2cccc(NC(=O)C3CCN(c4cc(F)c(F)c(F)c4)CC3)c2N1`, the inhibition in data set [6] was determined as 9%. On the same count and under the same terms, for `O=C(O)CC1Oc2ccc(NC(=O)C3CCN(c4cc(F)c(F)c(F)c4)CC3)cc2NC1=O` (stereo not drawn) the value was 5%. In the case of `CC(C)c1ccccc1N1CCC(C(=O)Nc2ccc3c(c2)NC(=O)CO3)CC1`, the half-life in data set [2] turned out to be 11.4 min; in data set [3], 9 min. Compound `O=C1COc2ccc(NC(=O)C3CCN(c4ccccc4C(F)(F)F)CC3)cc2N1` showed a pKi in data set [5] of 7.17. For `CC1(C(=O)O)Oc2ccc(NC(=O)C3CCN(c4cc(F)c(F)c(F)c4)CC3)cc2NC1=O` (stereo not drawn), in data set [1], the outcome was inactive. As to `Cc1cccc(N2CCC(C(=O)Nc3ccc4c(c3)NC(=O)CO4)CC2)c1C`, the half-life in data set [2] was greater than 60 min; in data set [3], 6.5 min. Besides, the pKi in data set [5] is 7.55.

Turning to `CN1C(=O)COc2ccc(NC(=O)C3CCN(c4cc(F)c(F)c(F)c4)CC3)cc21`, in data set [1], the result was inactive. For the compound `COC(=O)CC1Oc2ccc(NC(=O)C3CCN(c4cc(F)c(F)c(F)c4)CC3)cc2NC1=O` (stereo not drawn), the negative-log IC50 (pIC50) in [1] is 6.05. Consider `O=C1COc2ccc(NC(=O)C3CCN(c4cc(F)c(F)c(F)c4)CC3)cc2N1`, for which the pIC50 in [1] is 7.23. For the same compound, the half-life in data set [2] came out at 58.9 min; in data set [3], 63.8 min. This compound also had a pKi in data set [5] of 7.31. As for `CCOC(=O)C1Oc2ccc(NC(=O)C3CCN(c4cc(F)c(F)c(F)c4)CC3)cc2NC1=O` (stereo not drawn), in [1], the outcome was inactive. Regarding `CC(=O)N1CCc2cc(NC(=O)C3CCN(c4cccc(C(F)(F)F)c4)CC3)ccc21`, the pIC50 in data set [1] was less than 5.05.
